Results taken from the M2OR odorant receptor database.

Biological target: T1, OR52D1 (Homo sapiens) (UniProt Q9H346)
T1 sequence (whole entry): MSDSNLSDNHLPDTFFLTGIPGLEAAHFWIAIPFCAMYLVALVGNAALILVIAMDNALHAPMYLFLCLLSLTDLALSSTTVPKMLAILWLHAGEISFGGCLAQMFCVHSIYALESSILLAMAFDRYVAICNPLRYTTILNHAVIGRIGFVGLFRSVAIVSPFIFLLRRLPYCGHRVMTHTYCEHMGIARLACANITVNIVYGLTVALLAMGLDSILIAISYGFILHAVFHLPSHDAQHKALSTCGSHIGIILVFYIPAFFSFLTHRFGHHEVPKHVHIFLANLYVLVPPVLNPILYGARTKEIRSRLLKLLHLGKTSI
Conditions: stereoisomer not certain
How it was run: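 Each receptor–molecule pair is labelled responsive or non-responsive (inactive) according to whether the original authors judged the measured signal statistically different from baseline. The data were taken from the main text and supplementary material of published papers and checked for typos and inconsistencies. Assay methods differed by source, with transient luciferase assays in mammalian cell lines being common.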
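Note: active if original authors judged signal statistically different from baseline.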

Structure (SMILES) | odorant receptor agonist call
CCCCC(CC)CO (stereo unspecified) | inactive
CCCCCCCCCC(=O)OC | inactive
CC1CCC(C(C)C)C(=O)C1 (stereo unspecified) | inactive
OCc1ccccc1 | active
COc1nccnc1CC(C)C | active
CCCCC(O)CCC (stereo unspecified) | inactive
CCCCCCC(=O)CC | active
CCCCCCCCCCC(C)=O | inactive
CCCCCCCC(C)O (stereo unspecified) | active
CC(=O)CCC=C(C)C | active
Cc1cnccn1 | inactive
CCCCCC(=O)OCC | active
Cc1occc(=O)c1O | inactive
c1ccc2[nH]ccc2c1 | inactive
CC(=O)OCCC(C)C | active
CCCC(=O)OCC | active
CSC | inactive
CC(=O)C(C)O (stereo unspecified) | active

Structure (SMILES) | odorant receptor agonist call
CCCCOC(=O)CCC | active
CCCCCCCCCCCC(=O)O | inactive
c1ccc2scnc2c1 | active
CCCC(=O)SC | active
COc1ccccc1 | active
C=C(C)C1CC=C(C)CC1 (stereo unspecified) | inactive
CCCCCC(=O)OC | inactive
CCCCCC1C(=O)CCC1CC(=O)OC (stereo unspecified) | inactive
CC(C)=CCCC(C)=CC#N | active
CCCCCC(O)CC (stereo unspecified) | inactive
Cc1ccc(C(C)C)c(O)c1 | inactive
CCCCCCC(C)O (stereo unspecified) | inactive
CCCCCCCCCCCCO | inactive
CCCCCCCC(=O)OCC | inactive
CC(C)=CCCC(C)CC=O (stereo unspecified) | inactive
CCCCCCC1CCC(=O)O1 (stereo unspecified) | inactive
c1ccc2ncccc2c1 | inactive
CCCCCCC(=O)OCC | active
